Screening results from PubChem BioAssay.
In the library only some 3.4% were active in any assay of this set; here they are far more common.
ANO1 activ – activates or potentiates the mouse TMEM16A chloride channel | HEK293 TMEM16A/YFP-H148Q/I152L, iodide quench fluorescence; hits give low values | 340,000 compounds, 0.3% hits | B-score at 10 µM | Q8BHY3;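 active = fluorescence-ratio B-score plate-corrected deviation score at least 3 library SD below zero, with starting fluorescence score within 5 deviations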;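 note: channel opened by trigger with iodide after compound preincubation; score built on the fluorescence ratio of max minus min over baseline; more negative score means more quench and so TMEM16A activation or potentiation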
CHT allo act – allosteric activators of human choline transporter CHT; Q9GZV3; CHT-expressing cells, membrane potential dye, choline EC20; hits give high values; LV-AA mutant CHT in HEK293 cells; B-score at 10 µM; 310,000 compounds, 0.49% hits;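 active = initial fluorescence not abnormally high and integrated response B-score, plate-corrected, over 3 SD above library mean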
Target sequence (Q9GZV3 whole entry, looked up): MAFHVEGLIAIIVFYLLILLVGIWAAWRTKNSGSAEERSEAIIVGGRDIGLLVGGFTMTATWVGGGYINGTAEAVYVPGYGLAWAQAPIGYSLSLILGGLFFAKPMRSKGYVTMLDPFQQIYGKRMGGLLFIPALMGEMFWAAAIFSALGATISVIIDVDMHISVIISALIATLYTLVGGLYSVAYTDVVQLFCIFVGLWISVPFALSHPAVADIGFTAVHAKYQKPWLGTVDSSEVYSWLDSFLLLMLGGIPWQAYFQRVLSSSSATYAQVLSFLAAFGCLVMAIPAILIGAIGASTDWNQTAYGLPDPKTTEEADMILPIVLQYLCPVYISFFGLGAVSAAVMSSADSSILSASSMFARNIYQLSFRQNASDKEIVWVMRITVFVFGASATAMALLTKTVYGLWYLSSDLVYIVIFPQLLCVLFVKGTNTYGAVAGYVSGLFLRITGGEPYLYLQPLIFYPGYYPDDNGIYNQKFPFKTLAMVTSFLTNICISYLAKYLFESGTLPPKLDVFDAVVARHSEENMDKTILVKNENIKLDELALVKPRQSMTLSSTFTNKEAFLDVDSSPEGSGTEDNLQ
CHT block – inhibitors of human choline transporter CHT; Q9GZV3; CHT-expressing cells, membrane potential dye, choline response; hits give low values; B-score at 10 µM; 310,000 compounds, 0.86% hits;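 active = B-score over 3 SD under the library average, and starting fluorescence ratio not unusually high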;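 note: choline stimulus applied at its EC90 after an EC20 pre-addition; B-score computed on integrated fluorescence ratio after choline addition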
VIM-2 inh – blocks Pseudomonas aeruginosa VIM-2 metallo-beta-lactamase; purified VIM-2, nitrocefin hydrolysis, epi-absorbance fluorescence; inhibition, % at 5.6 µM; 290,000 compounds, 0.89% hits;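 active = inhibition above the mean of all tested compounds plus 3 SD, cutoff set per screening run, cut at about 7.5% in these data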;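 note: red hydrolysis product quenches plate fluorescence so inhibitors raise well fluorescence; 0% = enzyme with DMSO and 100% = DMSO without enzyme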
IMP-1 inh – blocks Pseudomonas aeruginosa IMP-1 metallo-beta-lactamase. purified IMP-1, nitrocefin hydrolysis, epi-absorbance fluorescence. inhibition, % at 5.6 µM. 290,000 compounds, 0.45% hits. AID 1556;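 active = inhibition above the mean plus 3 SD of all compounds in the same screening run, cut at about 4.5% in these data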;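 note: 0% = IMP-1 with DMSO and 100% = DMSO wells lacking enzyme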
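System: purified IMP-1; amount: IMP-1 0.2 nM before substrate addition; compound: single dose, 5.6 µM; times: 25 °C, 15 min preincubation, 25 min reaction; signal: Epi-absorbance via hydrolysed-nitrocefin quenching of white-plate fluorescence, 480/530 nm, EDTA stop; benchmarks: DMSO with and without IMP-1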
TMEM16A inh – mouse TMEM16A channel inhibition, primary screen; Q8BHY3; HEK293 TMEM16A/YFP iodide influx fluorescence, ionomycin; normalized B-score (activity score, 25-100; higher = stronger inhibition) at 10 µM; 310,000 compounds, 1.2% hits; AID 588511;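 active = ratio plate-corrected score three or more library SD toward inhibition, starting fluorescence score within five deviations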;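 note: score derived from kinetic fluorescence span divided by baseline fluorescence per well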
CHT activ conf – human CHT activation, confirmatory screen; AID 504833; 2,500 compounds, 91% hits; CHT-expressing cells, membrane potential dye fluorescence (FDSS); % of choline EC20–EC90 response window; HEK293 expressing CHT LV-AA mutant; choline added at its EC20; shares compounds with CHT allo act; activation, % at 10 µM;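 active = primary screen active, with duplicate mean activation above negative control mean plus 3 SD, cut at about 11% in these data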
HEK293 MP dye – counter-screen for CHT activators: effect in parental HEK293 cells; shares compounds with CHT allo act; 2,500 compounds, 62% hits; membrane potential dye fluorescence (FDSS); measured after EC20 choline addition; ratio readout change at 10 µM, hits read low;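 active = duplicate-averaged ratio beyond 3 SD from buffer wells, up or down, though filed actives are nearly all decreases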
* marks the source's active call; other numbers are inactive results; i = inactive; . = no result given.

SMILES | ANO1 activ | CHT allo act | CHT block | VIM-2 inh | IMP-1 inh | TMEM16A inh | CHT activ conf | HEK293 MP dye
CC(C)CCn1c(Oc2ccc(Cl)cc2)nc2c1c(=O)n(C)c(=O)n2C | i | i | i | -3 | -3 | i | 25* | i
COc1ccc(CCN=C(N)NS(=O)(=O)c2cc(F)ccc2F)cc1 | i | i | i | -1 | -3 | i | . | .
Cc1[nH]ccc2c1[nH]c1cc(=O)ccc12 | i | i | i | 0 | -3 | i | 50* | -49*
Cc1c(C)n(Cc2ccccc2)c2ncnc(NCCCN(C)C)c12 | i | i | i | -5 | -3 | i | 26* | -39*
CC(=O)c1cn(Cc2ccccc2)c(=O)n(Cc2ccc(F)cc2)c1=O | i | i | i | 0 | -3 | i | . | .
Cn1c(=O)c2c(nc(SCCN3CCCCC3)n2Cc2ccccc2)n(C)c1=O | i | i | i | 2 | -3 | i | 46* | -59*
CN1CCN(c2ccccc2NC(=O)c2ccc(N3CCCC3)c([N+](=O)[O-])c2)CC1 | i | i | i | 2 | 1 | i | 18* | -44*
C=CCn1c(SCC(=O)NCC2CCCO2)nnc1-c1ccncc1 (configuration not stated) | i | . | . | . | . | . | . | .
O=C1NC(=O)C(c2ccccc2)(C2CCCC2)N1 (configuration not stated) | i | . | . | . | . | . | . | .
CCOc1ccc2nc(Nc3nc(CSc4nnnn4-c4ccccc4)cc(=O)[nH]3)nc(C)c2c1 | i | i | i | 1 | -1 | i | . | .
Cc1ccc(CN(C)C(=O)c2cc(COc3ccc(F)cc3Cl)on2)o1 | i | i | i | -4 | -2 | i | . | .
CC1=Nc2cccc3cccc(c23)N1 | i | i | i | 7 | 1 | i | 33* | -39*
CCCCCNc1nc(NCCCO)c(C#N)c2c1CN(C)CC2 | i | i | i | -1 | -4 | i | 32* | -29*
CCN1CCN(c2nc(-c3ccccn3)nc3ccccc23)CC1 | i | i | i | 6 | -13 | i | 57* | -92*
C=CC[n+]1ccc2ccccc2c1C | i | 7.7* | i | -1 | -2 | i | 65* | -61*
CCCCc1nc2c(C)c(N)cnc2n1Cc1cccc([N+](=O)[O-])c1 | i | i | i | -2 | -3 | i | . | .
Cc1csc2c(NCCCN3CCOCC3)ncnc12 | i | i | i | -3 | -5 | i | 41* | -38*
O=C(c1ccco1)n1c(=S)nc2ccccn21 | i | i | i | -1 | -4 | i | 34* | -24*
Cc1ccc(Cl)cc1N1CCN(S(C)(=O)=O)CC1 | i | i | i | 1 | 1 | i | . | .
O=C(COc1ccccc1)NCC(c1ccco1)N1CCN(c2ccc(F)cc2)CC1 (configuration not stated) | i | i | i | . | . | i | 13* | i
CCNC(=O)CC1SC(=Nc2ccc(C)c([N+](=O)[O-])c2)N(C)C1=O (configuration not stated) | i | i | i | . | . | i | . | .
COc1ccc(C(CNC(=O)c2cccc(N(C)C)c2)N2CCCC2)cc1 (configuration not stated) | i | i | i | -2 | -2 | i | . | .
O=C(O)c1ccc(/C=N\Nc2ccc(S(=O)(=O)N3CCOCC3)cc2[N+](=O)[O-])cc1 | i | i | i | -3 | -3 | i | . | .
CN1CC(=O)N(CC(=O)N2N=C(c3ccc(Cl)cc3)CC2c2ccco2)C1=O (configuration not stated) | i | i | i | 0 | -4 | i | . | .
Cc1ccc(C)c(-c2[nH]ncc2CN2CCCC(CO)(Cc3ccccc3C)C2)c1 (configuration not stated) | i | 6.4* | i | 0 | -2 | i | 17* | i
SMILES | ANO1 activ | CHT allo act | CHT block | VIM-2 inh | IMP-1 inh | TMEM16A inh | CHT activ conf | HEK293 MP dye
COC(=O)c1ccc(OC)c(CSc2nnc(COc3cccc(C)c3)o2)c1 | i | i | i | -1 | -1 | i | 19* | i
NC(=O)CN1CCN(CCN2C(=O)c3cccc4cccc(c34)C2=O)CC1 | i | i | i | 2 | -1 | i | 43* | -33*
Oc1ccc(/C=N/Nc2cc(N3CCOCC3)nc(N3CCOCC3)n2)cc1O | i | 7.1* | i | -2 | -3 | i | 47* | -62*
OCC1(CO)CCCC(CO)(CO)C1O | i | . | . | . | . | . | . | .
COCCn1c(Cc2ccccc2)nnc1SCC(=O)Nc1oc(C)c2c(C)n[nH]c(=O)c12 | i | i | i | . | . | i | . | .
CCCc1cc(C(=O)N2CCCC(C(=O)c3cc(C)c(OC)c(C)c3)C2)n(C)n1 (configuration not stated) | i | i | i | 5 | 1 | i | . | .
Cc1nc2ccccn2c1-c1ccnc(=S)[nH]1 | i | 6.8* | i | -1 | -1 | i | 37* | -35*
CCOC(=O)C1=C(N)OC2=C(C(=O)CC(C)(C)C2)C1c1ccc(CC)s1 (configuration not stated) | i | 7.6* | i | -3 | -3 | i | 21* | i
O=C(OCC(=O)N1N=C(c2ccc(Cl)cc2)CC1c1ccco1)c1cccnc1 (configuration not stated) | i | . | . | . | . | . | . | .
Cc1cc(NS(=O)(=O)c2ccc(NC(=O)c3cnc4scc(C)n4c3=O)cc2)nc(C)n1 | i | 6.2* | i | 0 | -3 | i | 33* | -27*
NC(=S)N/N=C/c1c(O)ccc2ccccc12 | i | i | i | 0 | 0 | i | . | .
Nc1ccc(C(=O)NCCCSc2ccccc2)cc1[N+](=O)[O-] | i | i | i | -2 | -3 | i | . | .
Cc1c(CCOC(=O)CC23CC4CC(CC(C4)C2)C3)sc[n+]1CC(=O)c1ccccc1 | i | i | i | -5 | -3 | i | 45* | i
NC(=O)c1cc2cc(Cl)ccc2o/c1=N/NC(=O)c1cccs1 | i | i | i | -5 | -4 | i | . | .
Cn1c(=O)c2c(ncn2CCCC(=N)N2CCOCC2)n(C)c1=O | i | 11* | i | -1 | -2 | i | 78* | -72*
CC(C)Oc1ccc(CCNC(=O)CC2C(=O)NCCN2C)cc1 (configuration not stated) | i | i | i | -1 | -1 | i | . | .
COc1ccc(S(=O)(=O)N2CCCCCC2)cc1C(=O)N1CCCC(C(F)(F)F)C1 (configuration not stated) | i | 10* | i | . | . | i | 15* | i
